The test system of data set [1] is N2a. Nature of the data set: Antiamyloidogenic activity in mouse N2A cells transfected with human APP Swedish mutant assessed as increase of amyloid beta (1 to 40) level at 200 uM after 24 hrs by ELISA. Type of data set: functional, cell-based. In general terms: An ELISA detects its analyte on a solid surface through an enzyme-linked reagent.
In data set [2] the test system is N2a. Nature of the data set: Antiamyloidogenic activity in mouse N2A cells transfected with human APP Swedish mutant assessed as increase of amyloid beta (1 to 42) level at 200 uM after 24 hrs by ELISA. Type of data set: functional, cell-based.
Data set [3] has as its system N2a. Nature of the data set: Antiamyloidogenic activity in mouse N2A cells transfected with human APP Swedish mutant assessed as increase of amyloid beta (1 to 42)/(1 to 40) ratio at 200 uM after 24 hrs by ELISA. It counts as functional, cell-based.
In data set [4] the test system is N2a. Nature of the data set: Antiamyloidogenic activity in mouse N2A cells transfected with human APP Swedish mutant assessed as increase of amyloid beta (1 to 42) level at 200 uM after 24 hrs by ELISA relative to control. It counts as functional.
Data set [5] relates to N2a. Nature of the data set: Antiamyloidogenic activity in mouse N2A cells transfected with human APP Swedish mutant assessed as effect on amyloid beta (1 to 37) level at 200 uM after 24 hrs by ELISA. Type of data set: functional, cell-based.
The test system of data set [6] is N2a. Nature of the data set: Antiamyloidogenic activity in mouse N2A cells transfected with human APP Swedish mutant assessed as effect on amyloid beta (1 to 38) level at 200 uM after 24 hrs by ELISA. It counts as functional, cell-based.
For data set [7], the system named is N2a. Nature of the data set: Antiamyloidogenic activity in mouse N2A cells assessed as degradation of amyloid beta (1 to 42) level at 100 uM treated 24 hrs before amyloid beta (1 to 42) challenge measured after 8 hrs by MALDI/TOF analysis. Type of data set: functional, cell-based. The procedure, abridged:
(§1)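 Wild-type N2a cells were plated at 100 × 10⁴ cells/well, PBS-washed, and drug-treated in DMEM with 0.2 % FBS. Conditioned medium was collected after 24 h per the legend (18 h per the methods), given NaN₃, spun at 10,000 g, added to an Aβ1–40 + Aβ1–42 mixture, and incubated 8 h at 37 °C. Samples were then given protease inhibitors, spiked with Aβ1–43, and analysed by 4G8/6E10 IP-MALDI-TOF. Values were normalised to cell-free media control; mean and s.d.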

The test system of data set [8] is N2a. Nature of the data set: Antiamyloidogenic activity in mouse N2A cells assessed as degradation of amyloid beta (1 to 40) level at 100 uM treated 24 hrs before amyloid beta (1 to 40) challenge measured after 8 hrs by MALDI/TOF analysis. Type of data set: functional, cell-based. In a few lines:
as §1

The subject of data set [9] is N2a. Nature of the data set: Antiamyloidogenic activity in mouse N2A cells assessed as reduction of amyloid beta (1 to 42)/(1 to 40) ratio at 100 uM treated 24 hrs before amyloid beta (1 to 42)/(1 to 40) challenge measured after 8 hrs by MALDI/TOF analysis. It counts as functional, cell-based. The procedure, abridged: as §1
The nature of data set [10]: Cytotoxicity against mouse RAW264.7 cells assessed as cell viability at 100 uM after 24 hrs by MTT assay relative to control. It counts as cell-based. The note with it: read-out: Activity. The procedure, abridged: (§2)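 RAW 264.7 cells given 0.5 mg/ml MTT in medium for 4 h, washed with PBS; formazan dissolved in DMSO, shaken 30 min, absorbance read at 570 nm against a 630 nm reference. Viability expressed relative to DMSO control.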

In data set [11] the test system is N2a. Nature of the data set: Antiamyloidogenic activity in mouse N2A cells transfected with human APP Swedish mutant assessed as reduction of amyloid beta (1 to 42) level at 100 uM after 24 hrs by ELISA. Type of data set: functional, cell-based.
Data set [12] has as its system N2a. Nature of the data set: Antiamyloidogenic activity in mouse N2A cells transfected with human APP Swedish mutant assessed as increase of amyloid beta (1 to 37) level at 100 uM after 24 hrs by ELISA. Type of data set: functional, cell-based.
The test system of data set [13] is N2a. Nature of the data set: Antiamyloidogenic activity in mouse N2A cells transfected with human APP Swedish mutant assessed as amyloid beta (1 to 42) level at 1 uM after 24 hrs by ELISA relative to control.
The test system of data set [14] is RAW264.7. Nature of the data set: Antiinflammatory activity against mouse RAW264.7 cells assessed as LPS-induced nitrate production at 10 uM treated 30 mins before LPS challenge measured after 24 hrs by Griess reagent method relative to control. In general terms: Nitrite, measured by Griess reagent, commonly stands in for NO production.
In data set [15] the test system is RAW264.7. Nature of the data set: Antiinflammatory activity against mouse RAW264.7 cells assessed as LPS-induced nitrate production at 100 uM treated 30 mins before LPS challenge measured after 24 hrs by Griess reagent method relative to control.
Data set [16] concerns N2a. Nature of the data set: Antiamyloidogenic activity in mouse N2A cells transfected with human APP Swedish mutant assessed as increase of amyloid beta (1 to 42) level at 100 uM after 24 hrs by ELISA. Type of data set: functional, cell-based.
In data set [17] the test system is N2a. Nature of the data set: Antiamyloidogenic activity in mouse N2A cells transfected with human APP Swedish mutant assessed as increase of amyloid beta (1 to 42)/(1 to 40) ratio at 100 uM after 24 hrs by ELISA. Type of data set: functional, cell-based.
In data set [18] the test system is N2a. Nature of the data set: Antiamyloidogenic activity in mouse N2A cells assessed as degradation of amyloid beta (1 to 42) level at 1 uM treated 24 hrs before amyloid beta (1 to 42) challenge measured after 8 hrs by MALDI/TOF analysis. Type of data set: functional, cell-based. The procedure, abridged:
(§3)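 Wild-type N2a cells in DMEM with 0.2 % FBS, drug-treated after PBS wash; conditioned media collected (18 h per methods, 24 h per text), NaN₃ added, centrifuged, then mixed with Aβ1–40 + Aβ1–42 and incubated 8 h at 37 °C. Cell-free media served as control. Aβ measured by 4G8/6E10 immunoprecipitation and MALDI-TOF, normalized to Aβ1–43 spike and to media control; mean and s.d.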

Data set [19] has as its system N2a. Nature of the data set: Antiamyloidogenic activity in mouse N2A cells assessed as degradation of amyloid beta (1 to 40) level at 1 uM treated 24 hrs before amyloid beta (1 to 40) challenge measured after 8 hrs by MALDI/TOF analysis. It counts as functional, cell-based. In a few lines: as §3
Data set [20] relates to N2a. Nature of the data set: Antiamyloidogenic activity in mouse N2A cells assessed as reduction of amyloid beta (1 to 42)/(1 to 40) ratio at 1 uM treated 24 hrs before amyloid beta (1 to 42)/(1 to 40) challenge measured after 8 hrs by MALDI/TOF analysis. Type of data set: functional, cell-based. The procedure, abridged: as §3
Data set [21] deals with N2a. Nature of the data set: Antiamyloidogenic activity in mouse N2A cells transfected with human APP Swedish mutant assessed as increase of amyloid beta (1 to 40) level at 100 uM after 24 hrs by ELISA. It counts as functional, cell-based.
Data set [22] can be described thus: Ratio of drug level in brain to plasma in C57BL/6 mouse at 10 mg/kg, ip after 30 mins. The note with it: read-out: BPR. Further details: dose 10 mg/kg, route intraperitoneal. It counts as ADME, organism-based. The procedure, abridged:
(§4)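 Male C57BL/6 mice (25 g) dosed i.p. with 10 mg/kg in DMSO/H₂O 1:1, sacrificed at 30 or 120 min. Brain extracted by methanol homogenization and plasma by acetonitrile, then C18 LC-MS/MS with MRM m/z 361→200 in positive mode. Quantified against a 4–500 ng/mL standard curve; N=4, mean and s.e.m.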

The nature of data set [23]: Ratio of drug level in brain to plasma in C57BL/6 mouse at 10 mg/kg, ip after 120 mins. It counts as ADME, organism-based. Further details: dose 10 mg/kg, route intraperitoneal. The note with it: read-out: BPR. The procedure, abridged: as §4
Data set [24] has as its system N2a. Nature of the data set: Antiamyloidogenic activity in mouse N2A cells assessed as degradation of amyloid beta (1 to 42) level at 10 uM treated 24 hrs before amyloid beta (1 to 42) challenge measured after 8 hrs by MALDI/TOF analysis. It counts as functional, cell-based. The procedure, abridged:
as §3

Data set [25] relates to N2a. Nature of the data set: Antiamyloidogenic activity in mouse N2A cells assessed as degradation of amyloid beta (1 to 40) level at 10 uM treated 24 hrs before amyloid beta (1 to 40) challenge measured after 8 hrs by MALDI/TOF analysis. It counts as functional, cell-based. In a few lines:
as §3

The test system of data set [26] is N2a. Nature of the data set: Antiamyloidogenic activity in mouse N2A cells assessed as reduction of amyloid beta (1 to 42)/(1 to 40) ratio at 10 uM treated 24 hrs before amyloid beta (1 to 42)/(1 to 40) challenge measured after 8 hrs by MALDI/TOF analysis. Type of data set: functional, cell-based. In a few lines:
as §3

A short description of data set [27]: Cytotoxicity against mouse RAW264.7 cells assessed as cell viability at 10 uM after 24 hrs by MTT assay relative to control. It counts as cell-based. The settings on record: read-out: Activity. The procedure, abridged:
as §2

For data set [28], the system named is N2a. Nature of the data set: Antiamyloidogenic activity in mouse N2A cells transfected with human APP Swedish mutant assessed as amyloid beta (1 to 42) level at 100 uM after 24 hrs by ELISA relative to control.

Calls of active or inactive are those of the source. No cut-off for these calls is given here.

Take `CC(C)OC(=O)C(C)(C)Oc1ccc(C(=O)c2ccc(Cl)cc2)cc1` [FENOFIBRATE]: the result in [1], in [2], in data set [3], in data set [5] and in [6] was Active. Also, in data set [4], the “fold change (FC)” value is recorded as 3.

With `CC(C(=O)O)c1ccc(-c2ccccc2)c(F)c1` (configuration not stated) [FLURBIPROFEN], the outcome in [7], in data set [8], in data set [9] and in data set [12] was Active. Also, the viability at 24 h, 100 µM in [10] was 10.9%. Besides, in data set [11], the inhibition entry was “Active”. In addition, the level, % of control at 1 µM in data set [13] stood at 86.6%. Also, in data set [14], the level, % of control at 10 µM worked out at 80.7%. Besides, the level, % of control at 100 µM in data set [15] stood at 69.1%.

For the compound `CC(C(=O)OCCCCO[N+](=O)[O-])c1ccc(-c2ccccc2)c(F)c1` (configuration not stated), the outcome in [16], in data set [17], in data set [18], in data set [19], in data set [20] and in [21] was Active. Also, the viability at 24 h, 100 µM in data set [10] turned out to be 108%. For the same compound, the level, % of control at 100 µM in [15] turned out to be 49.8%.

`CC(C(=O)NCCCCO[N+](=O)[O-])c1ccc(-c2ccccc2)c(F)c1` (configuration not stated): the Kp at 0.5 h in data set [22] was found to be 37. The Kp at 2 h in [23] is 13.

`CSc1ccc(/C=C2/C=C(CC(=O)O)c3cc(F)ccc32)cc1`: the outcome in [24], in data set [25] and in [26] was Active. Moreover, the viability at 24 h, 10 µM in [27] is 100%. Also, the level, % of control at 1 µM in [13] came to 80.8%. The level, % of control at 10 µM in data set [14] was 47.5%.

As to `COc1ccc2c(c1)c(CC(=O)O)c(C)n2C(=O)c1ccc(Cl)cc1` [INDOMETHACIN], in data set [27], the viability at 24 h, 10 µM turned out to be 98.7%. For the same compound, the viability at 24 h, 100 µM in data set [10] was determined as 92%. Besides, the level, % of control at 1 µM in data set [13] was found to be 108%. Moreover, the level, % of control at 100 µM was found to be 76.7% in data set [28] and 39.8% in data set [15]. Besides, in data set [14], the level, % of control at 10 µM was 70.9%.
